From PubChem
PfGluPho inh: PfG6PD (Plasmodium falciparum) enzyme inhibition; PfGluPho enzyme, NADPH resazurin-diaphorase fluorescence; inhibition, % at 20 µM; 0.78% of 350,000 active; AID 504690;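 active = inhibition reaching at least a set limit at 20 µM in the primary screen, cut at about 59% in these data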;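 also: 0% = DMSO wells with substrate and 100% = DMSO wells lacking glucose-6-phosphate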
PHOSPHO1 inh: PHOSPHO1 (human) inhibition; recombinant PHOSPHO1, absorbance phosphatase assay; inhibition, % at 13.3 µM; 1.1% of 290,000 active; AID 1565; in the data active = inhibition above about 60%
TbHK1 inh: blocks Trypanosoma brucei hexokinase 1 activity; recombinant TbHK1, G6PDH-coupled NADH A340; inhibition, % at 10 µM; 0.11% of 220,000 active; AID 1430;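 active = inhibition of 50% or more in the single-dose primary screen; inactive = inhibition below 50%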
EP2 mod: modulators of human EP2 prostaglandin E2 receptor. induction, % at 25 µM. P43116. EP2-expressing cells, cAMP HTRF FRET, PGE2 co-stimulation. 0.83% of 260,000 active;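 active = compounds whose cAMP rise, as percent of the full-agonist control response, exceeds 60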;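 also: rat C6 glioma line stably carrying human EP2 under a CMV promoter; the protocol text gives 20 µM as final concentration; 100% = response of wells given 1 µM PGE2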
HKDC1 inhibitor: blocks human hexokinase HKDC1 activity; inhibition, % at 20 µM; 0.16% of 340,000 active; recombinant HKDC1, G6PDH/diaphorase resazurin coupled fluorescence;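 active = inhibition above about 35% when tested at 20 µM, limit read from the data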;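 also: plate controls were DMSO wells with enzyme for no effect and DMSO wells lacking enzyme for full effect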
Target sequence (Q2TB90 whole entry, looked up): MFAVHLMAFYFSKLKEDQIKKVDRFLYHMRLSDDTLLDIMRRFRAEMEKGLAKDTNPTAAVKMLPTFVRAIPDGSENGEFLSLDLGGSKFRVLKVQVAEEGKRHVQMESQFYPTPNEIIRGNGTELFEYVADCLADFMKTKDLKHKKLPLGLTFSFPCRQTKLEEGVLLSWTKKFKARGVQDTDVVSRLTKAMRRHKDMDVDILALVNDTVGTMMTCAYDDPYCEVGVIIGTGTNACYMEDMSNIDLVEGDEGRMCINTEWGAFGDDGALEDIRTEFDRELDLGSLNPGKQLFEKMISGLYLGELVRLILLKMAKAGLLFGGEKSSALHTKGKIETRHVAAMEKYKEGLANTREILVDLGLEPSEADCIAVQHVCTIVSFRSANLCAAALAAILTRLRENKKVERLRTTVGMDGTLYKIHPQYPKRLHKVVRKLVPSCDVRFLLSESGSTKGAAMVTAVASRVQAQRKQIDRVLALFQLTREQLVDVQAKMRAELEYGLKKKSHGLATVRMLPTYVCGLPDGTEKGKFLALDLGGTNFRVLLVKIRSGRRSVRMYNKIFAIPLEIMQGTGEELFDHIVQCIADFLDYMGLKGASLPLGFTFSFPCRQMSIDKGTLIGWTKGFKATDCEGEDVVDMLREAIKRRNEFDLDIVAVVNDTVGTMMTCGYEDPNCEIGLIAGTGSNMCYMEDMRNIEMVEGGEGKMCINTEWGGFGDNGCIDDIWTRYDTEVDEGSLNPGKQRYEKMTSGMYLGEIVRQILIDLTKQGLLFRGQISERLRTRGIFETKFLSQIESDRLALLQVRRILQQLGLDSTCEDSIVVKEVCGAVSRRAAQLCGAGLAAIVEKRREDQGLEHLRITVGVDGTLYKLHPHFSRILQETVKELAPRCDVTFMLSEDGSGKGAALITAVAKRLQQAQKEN
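Assay system: recombinant HKDC1 hexokinase; detection: coupled resazurin fluorescence, excitation 525 nm, emission 613 nm; benchmarks: DMSO-plus-enzyme-mix negative control, buffer-substituted positive control; compound dosing: single 20 µM dose; schedule: 90 min at room temperature in dark; also added: glucose plus 1 mM ATP as hexokinase substrates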
PGE2 EP2 inh: blocks the human prostaglandin E2 receptor EP2 | C6 glioma cells expressing human EP2, cAMP TR-FRET; cells stimulated with saturating PGE2 | inhibition, % at 25 µM | 0.52% of 260,000 active | AID 1422;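 active = percent inhibition above 40 after rounding to a whole number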;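 also: rat C6 glioma host cells with rolipram phosphodiesterase inhibitor present; the protocol text gives 20 µM as final concentration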
* = called active by the depositor; nt = not tested or not shown. Most compounds without a hit are left out; they make up all but 2.5% or so of the library.

SMILES	PfGluPho inh	PHOSPHO1 inh	TbHK1 inh	EP2 mod	HKDC1 inhibitor	PGE2 EP2 inh
CN(C)Cc1ccc(-c2cc3onc(-c4ccccc4)c3c(=O)n2C)cc1	nt	nt	nt	-13.8	nt	44.2*
CC1Cc2cc(-c3csc(NC(=O)c4cccc(Cl)c4)n3)ccc2N1C(=O)C1CC1 (stereo not drawn)	nt	nt	nt	-66.5	nt	20.7
CC(Sc1nc(-c2ccccc2)cc(C(F)(F)F)n1)C(=O)N1CCCCC1C (stereo not drawn)	nt	nt	nt	8.9	nt	10.5
CNC(=O)c1cc2c(=O)n3cc(C)ccc3nc2n(CCCOC)c1=N	nt	nt	nt	-33.3	nt	9.1
COc1ccc(C2CC(c3ccc(Cl)cc3Cl)Nc3nc(N)nn32)cc1 (stereo not drawn)	14.6	70.5*	-2.4	-6.3	0.6	6.1
COc1ccc2c(c1)OC1(CCN(CC(O)c3ccc(C)cc3)CC1)CC2O (stereo not drawn)	nt	nt	nt	-7.4	nt	6.6
Cc1ccc(CN2CCN(Cc3ccc(C)o3)[C@@H](C)C2)o1	nt	nt	nt	11.5	nt	42.8*
Cc1snc(SCC(=O)c2ccc(Cl)cc2)c1C#N	34.5	83.9*	-1.2	28.7	-9.3	4.1
CCC(=O)Nc1nc2c(Cl)c(Cl)ccc2s1	nt	nt	nt	-76.7	nt	66.8*
CCOc1ccc2nc3c(cc2c1)CN(CCCO)C(=NCCOC)S3	34.9	91.3*	29.5	-17.4	16.0	10.7
Cc1ccccc1-c1ccc(C(=O)NCc2ccccc2)o1	3.3	-8.6	-5.8	-23.2	-2.2	11.9
CCOC(=O)c1c(C)[nH]c(C)c1C(=O)COC(=O)c1cc2ccccc2cc1OC	51.6	6.3	19.9	4.9	-3.2	4.6
O=C(NCc1c(Cl)cccc1Oc1ccccc1)c1ccccc1	6.8	33.4	-5.8	63.1*	-1.8	10.1
CCOc1ccc2cc3c(N)c(C(=O)N4CCC(C)CC4)sc3nc2c1	nt	nt	nt	-75.9	nt	4.2
CCOC(=O)NC(Nc1sc2c(c1C(N)=O)CCCC2)(C(=O)OCC)C(F)(F)F (stereo not drawn)	33.7	72.9*	-1.7	15.1	4.0	4.6
O=C(Nc1ccccc1N1CCCCC1)c1ncoc1-c1cccc(F)c1	4.0	24.8	-11.1	42.7	-5.3	3.9
COc1cccc(NC(=O)C2CCCCC2)c1	-5.3	1.5	-8.6	-31.9	-4.4	9.7
COc1cccc2c1C(=O)c1c(O)c3c(c(O)c1C2=O)C[C@](O)(C(=O)CO)C[C@@H]3O[C@@H]1C[C@H](N)[C@@H](O)[C@H](C)O1	nt	nt	nt	30.6	nt	40.2*
OC(CN1CCC(O)(c2ccc3c(c2)OCO3)CC1)c1ccc(Cl)cc1 (stereo not drawn)	nt	nt	nt	-73.1	nt	5.8
Cc1cccc(S(=O)(=O)C(C#N)c2nc3ccccc3nc2N2CCOCC2)c1 (stereo not drawn)	-20.3	78.4*	-3.6	17.5	12.8	8.0
COc1ccc(OCc2cc(C(=O)N(C)C3CCOC3)no2)c(Cl)c1 (stereo not drawn)	-13.7	27.0	nt	nt	-5.9	nt
O=C(CSc1nc2ccccc2s1)CSc1nc2ccccc2s1	10.5	60.4*	-12.5	-31.5	7.5	10.4
Cc1cccc2cc(CN(Cc3ccc(F)cc3)Cc3nnnn3C(C)(C)C)c(=O)[nH]c12	nt	nt	nt	15.5	nt	10.0
CC1=C(C#N)c2nc(N)c(C#N)c(C)c2/C1=C\c1ccc(OCC(=O)O)c(Cl)c1	6.7	71.4*	-11.2	-46.5	18.4	18.2
O=C(CCCN1C(=O)/C(=C/c2ccccc2)SC1=S)Nc1cccc(O)c1	14.4	-10.4	9.1	-80.1	-1.6	70.4*
SMILES	PfGluPho inh	PHOSPHO1 inh	TbHK1 inh	EP2 mod	HKDC1 inhibitor	PGE2 EP2 inh
CS[C@@]12C(=O)C[C@@]3(C)[C@@H](CC[C@@]3(O)C(=O)CO)[C@H]1CCC1=CC(=O)CC[C@]12C	nt	nt	nt	6.6	nt	51.1*
CCc1cc(-c2n[nH]c(=S)n2-c2cccc(C)c2)cs1	18.4	92.4*	-6.2	16.9	-8.0	nt
CCc1ccc(-c2nc(SCC(=O)NC3CCS(=O)(=O)C3)n[nH]2)cc1 (stereo not drawn)	7.7	nt	nt	nt	2.0	nt
O=C(CSc1nc2cc(S(=O)(=O)N3CCOCC3)ccc2o1)Nc1c(F)cccc1F	50.4	-163.9	3.1	26.4	-12.9	7.3
COc1ccc([C@@H](Nc2ccccn2)c2cc(C(C)(C)C)cc(C(C)(C)C)c2O)cc1	nt	nt	nt	36.2	nt	45.9*
Cc1cnc(NC(=O)c2ccc3c(c2)C(=O)N(Cc2cccnc2)C3=O)s1	-5.0	62.8*	nt	nt	-3.8	nt
Cc1cc(-c2cc(N)c(=O)n(CC(=O)NC3CCCCC3C)n2)c(C)o1 (stereo not drawn)	nt	nt	nt	-33.6	nt	2.9
COC(=O)c1cccc(-n2sc3ccccc3c2=O)c1	116.7*	nt	nt	nt	2.0	nt
O=C(CSc1n[nH]c(-c2ccncc2)n1)NC1CCS(=O)(=O)C1 (stereo not drawn)	35.2	97.5*	-3.3	-0.9	-0.9	7.6
COc1ccc(Nc2ccc(Nc3ccc(OC)cc3)nn2)cc1	-0.2	-11.4	-1.2	8.9	8.3	5.2
Cc1ccc(C)c(CN2C(=O)C3(OCCCO3)c3ccccc32)c1	-11.8	11.4	-4.0	62.5*	-4.2	7.7
O=C(Nc1ccc(-c2cn3ccccc3n2)cc1)c1cc(Br)ccc1O	nt	nt	nt	-19.5	nt	44.6*
COc1cccc(-n2c(COc3ccc(C)cc3)nnc2SCC(=O)O)c1	7.3	73.6*	-1.9	-10.3	-8.6	4.0
Nn1c(C2COc3ccccc3O2)n[nH]c1=S (stereo not drawn)	38.2	78.2*	0.7	-6.7	9.5	14.6
CC[N+](C)(C)CC[N+](C)(CC)Cc1cc2ccccc2o1 (stereo not drawn)	nt	nt	nt	-16.5	nt	9.9
CC(C)n1c(-c2ccc(C(C)(C)C)cc2)n[nH]c1=S	16.6	99.1*	4.1	37.4	15.5	7.6
Cc1cccn2c(=O)c3cc(C(=O)NC4CCCCC4)c(=N)n(Cc4ccncc4)c3nc12	nt	nt	nt	-20.6	nt	6.9
Cc1ccnc(NC(=O)CN2C(=O)COc3ccc(C)cc32)c1	nt	nt	nt	27.9	nt	7.7
O=C(CSc1nc2ccccc2s1)c1sc2sc3ccccc3[n+]2c1O	nt	nt	nt	-4.0	nt	65.6*
O=C(O)CC(C(=O)O)N1C(=O)/C(=C/c2ccc(-c3nc4ccccc4s3)o2)SC1=S (stereo not drawn)	44.3	10.6	18.0	-9.3	24.0	nt
COc1cc(CC(=O)Nc2nc3c(s2)CCc2c-3cnn2C)cc(OC)c1OC	nt	nt	nt	-43.3	nt	8.5
CCc1cc2ccc(C)cc2nc1SCC(=O)N1CCCC1	nt	nt	nt	21.7	nt	8.5
CCN1/C(=C/C=C/c2oc3ccc(-c4ccccc4)cc3[n+]2CC)Oc2ccc(-c3ccccc3)cc21	43.2	24.0	100.7*	-69.1	30.0	7.2
COC(=O)Cc1c(C)nc(-c2ccccc2)[nH]c1=O	nt	nt	nt	-10.5	nt	13.8
O=c1[nH]c2c(c(=O)[nH]1)OCN(Cc1ccccc1)C2	-2.3	nt	nt	nt	-1.2	nt
CCC(=O)Nc1ccc(NC(=O)c2ccc([N+](=O)[O-])o2)cc1	nt	nt	nt	-129.5	nt	68.1*
Cc1ccc(Cl)cc1NC(=O)CN1C(=O)c2ccccc2S1(=O)=O	nt	nt	nt	-13.8	nt	9.9
O=C(NC(=S)NNC(=O)c1ccc(Cl)cc1Cl)c1cccnc1	0.7	-8.6	26.2	5.5	-8.7	4.8
